Measured values taken from paper PMC9148379 (Alzheimer's & Dementia, 2021).
Where two headings read alike, the source gives them in different places.

Key:
[1] = Experiment 8: aliquot freeze-thawing; type: in vitro ADME, human; details: EDTA plasma; for impact of sample freeze–thawing (up to four cycles) on values: six Aβ assays
How it was run: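 Human EDTA plasma subjected to repeated freeze–thaw was compared with reference aliquots (centrifuged 1800 × g at room temperature after 30 min standing at room temperature, aliquoted immediately, stored at −80°C). Each value was normalized to its reference as %recovery, and the group median per condition was taken. A median change >10% was deemed relevant. GFAP was measured with the pre-commercial Simoa Neurology 4-Plex E kit.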

[2] = cited from earlier work
[3] = type: in vitro ADME, human; details: EDTA whole blood, Simoa N3PA
[4] = cited from earlier work; for time from which levels in whole blood at RT started declining: different assays than used in this study
[5] = cited from earlier work; remark: listed apart in the source
[6] = Experiment 7: two-week intermediate storage in the fridge; type: in vitro ADME, human; details: EDTA plasma, 2 weeks at −20°C before −80°C; six Aβ assays

| Substance | median recovery after four additional freeze–thaw cycles, other biomarkers ([1]; GFAP by Simoa N4PE) [%] | change at the second freeze–thaw cycle ([1]; Simoa N4PE) | plasma levels at freeze–thaw cycle 4 [2] | median recovery, tubes held at RT for 3 hours pending centrifugation ([3]; 3 hours) [%] | median recovery, tubes held at RT for 24 hours pending centrifugation ([3]; 24 hours) [%] | time for which t‐tau was stable prior to centrifugation ([4]; other t‐tau assays) | time from which levels in separated plasma decline at RT [5] [h] | impact of sample freeze–thawing (up to four cycles) on values [1] | time from which levels in whole blood at RT started declining ([4]; ref 33) [h] | time from which levels in whole blood at RT started declining ([4]; ref 36) [h] | decrease of values after two‐week intermittent storage at −20°C [6] |
| --- | --- | --- | --- | --- | --- | --- | --- | --- | --- | --- | --- |
| glial fibrillary acidic protein [GFAP] | 113 | no change | remained stable |  |  |  |  |  |  |  |  |
| total tau [t‐tau] |  |  |  | 83 | 49 | up to 6 hours |  |  |  |  |  |
| Aβ40: endogenous amyloid beta 40 peptide measured in blood as Alzheimer's disease biomarker |  |  |  |  |  |  | 8 | did not impact | 1 | 48 | did not |
| Aβ42: endogenous amyloid beta 42 peptide measured in blood as Alzheimer's disease biomarker |  |  |  |  |  |  | 6 | did not impact | 1 | 6 | did not |
